Test results from ChEMBL document CHEMBL3396951, “Design, synthesis and SAR studies of GABA uptake inhibitors derived from 2-substituted pyrrolidine-2-yl-acetic acids” (Bioorg Med Chem, 2015).

Tests used:
[1] = molecular target: T1, GABA transporter 2 (Mus musculus) (UniProt P31651); experiment: Inhibition of mouse GAT2 expressed in HEK293 cells assessed as remaining [3H]GABA uptake at 100 uM by [3H]GABA uptake assay; assay type: cell-based
T1 sequence (whole entry): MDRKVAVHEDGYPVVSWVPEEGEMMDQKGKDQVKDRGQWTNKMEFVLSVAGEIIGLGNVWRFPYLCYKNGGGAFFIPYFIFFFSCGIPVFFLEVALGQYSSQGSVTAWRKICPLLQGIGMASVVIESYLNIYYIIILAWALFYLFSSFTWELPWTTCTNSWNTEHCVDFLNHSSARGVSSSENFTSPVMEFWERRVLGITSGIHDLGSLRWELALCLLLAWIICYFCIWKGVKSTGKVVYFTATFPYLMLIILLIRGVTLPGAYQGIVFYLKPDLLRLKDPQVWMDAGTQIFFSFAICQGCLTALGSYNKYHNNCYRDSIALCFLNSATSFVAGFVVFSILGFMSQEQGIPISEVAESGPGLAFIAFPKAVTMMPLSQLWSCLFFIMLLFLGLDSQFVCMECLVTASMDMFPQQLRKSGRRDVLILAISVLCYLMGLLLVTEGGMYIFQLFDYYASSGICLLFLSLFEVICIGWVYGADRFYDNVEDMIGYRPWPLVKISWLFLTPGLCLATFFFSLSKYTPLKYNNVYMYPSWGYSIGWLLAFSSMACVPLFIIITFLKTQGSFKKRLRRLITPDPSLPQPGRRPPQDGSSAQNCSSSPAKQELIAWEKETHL
Outline: (§1)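 Transfected HEK293 cells (mGAT1–4) tested for [3H]GABA uptake at 100 µM test substance. Remaining uptake is expressed against a control without inhibitor.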

GABA transporter 3 = molecular target: T2, GABA transporter 3 (Mus musculus, UniProt P31649); experiment: Inhibition of mouse GAT3 expressed in HEK293 cells by [3H]GABA uptake assay; assay type: cell-based
T2 sequence (P31649 whole entry): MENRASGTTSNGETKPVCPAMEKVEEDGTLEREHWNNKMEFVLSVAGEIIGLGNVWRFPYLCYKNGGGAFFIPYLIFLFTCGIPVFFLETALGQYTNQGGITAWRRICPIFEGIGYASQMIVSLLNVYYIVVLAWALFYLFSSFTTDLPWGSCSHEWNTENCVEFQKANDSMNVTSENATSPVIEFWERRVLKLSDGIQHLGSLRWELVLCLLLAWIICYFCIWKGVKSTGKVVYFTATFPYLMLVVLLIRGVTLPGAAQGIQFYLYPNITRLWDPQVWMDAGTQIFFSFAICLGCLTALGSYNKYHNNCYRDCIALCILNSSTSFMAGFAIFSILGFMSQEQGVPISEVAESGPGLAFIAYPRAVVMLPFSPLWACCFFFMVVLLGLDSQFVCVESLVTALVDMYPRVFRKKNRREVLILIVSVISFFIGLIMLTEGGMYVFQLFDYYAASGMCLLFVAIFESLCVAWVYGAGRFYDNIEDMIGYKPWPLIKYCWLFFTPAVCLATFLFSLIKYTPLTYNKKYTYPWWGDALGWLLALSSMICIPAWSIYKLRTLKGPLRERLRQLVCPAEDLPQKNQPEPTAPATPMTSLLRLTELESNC

GABA transporter 4 = molecular target: T3, GABA transporter 4 (Mus musculus, UniProt P31650); experiment: Inhibition of mouse GAT4 expressed in HEK293 cells by [3H]GABA uptake assay; assay type: cell-based
T3 sequence (P31650 whole entry): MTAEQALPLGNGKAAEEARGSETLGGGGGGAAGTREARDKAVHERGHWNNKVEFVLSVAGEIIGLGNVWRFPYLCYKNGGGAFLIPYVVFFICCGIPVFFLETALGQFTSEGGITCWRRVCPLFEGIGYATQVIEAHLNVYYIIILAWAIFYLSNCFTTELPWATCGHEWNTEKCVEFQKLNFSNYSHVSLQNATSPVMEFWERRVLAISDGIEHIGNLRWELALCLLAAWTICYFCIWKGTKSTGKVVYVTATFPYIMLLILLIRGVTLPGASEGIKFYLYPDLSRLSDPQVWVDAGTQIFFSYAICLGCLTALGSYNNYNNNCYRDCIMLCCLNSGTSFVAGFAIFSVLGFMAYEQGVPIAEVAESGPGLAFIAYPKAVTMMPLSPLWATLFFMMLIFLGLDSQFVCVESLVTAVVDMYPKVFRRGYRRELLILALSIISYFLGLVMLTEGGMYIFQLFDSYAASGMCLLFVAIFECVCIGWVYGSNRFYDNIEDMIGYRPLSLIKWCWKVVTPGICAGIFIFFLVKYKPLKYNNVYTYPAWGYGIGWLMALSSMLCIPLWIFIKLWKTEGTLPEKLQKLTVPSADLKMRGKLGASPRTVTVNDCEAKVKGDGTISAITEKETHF

[2] = molecular target: Sodium- and chloride-dependent GABA transporter 1 (Mus musculus) (UniProt P31648); experiment: Inhibition of mouse GAT1 expressed in HEK293 cells assessed as remaining [3H]GABA uptake at 100 uM by [3H]GABA uptake assay; assay type: cell-based; outline: as §1
Mus musculus = organism: Mus musculus; experiment: Selectivity for mouse GAT1 over mouse GAT4
[3] = molecular target: T4, Sodium- and chloride-dependent GABA transporter 1 (Mus musculus, UniProt P31648); experiment: Inhibition of mouse GAT1 expressed in HEK293 cells by [3H]GABA uptake assay; assay type: cell-based
GABA transporter 2 = molecular target: T5, GABA transporter 2 (Mus musculus, UniProt P31651); experiment: Inhibition of mouse GAT2 expressed in HEK293 cells by [3H]GABA uptake assay; assay type: cell-based
T5 sequence (P31651 whole entry): T1 sequence (whole entry)
Outline: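 [3H]GABA uptake inhibition in HEK293 cells expressing mGAT1–4 or hGAT-1, reported as pIC50 (mean ± SEM, n = 3 independent experiments). The hGAT-1 assay matched the mGAT1 assay except that HEK293 […] expressing hGAT-1 was used.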

[4] = molecular target: T6, Sodium- and chloride-dependent GABA transporter 1 (Homo sapiens, UniProt P30531); experiment: Binding affinity to human GAT1 expressed in HEK293 cells using NO71156 as unlabelled marker by LC-ESI-MS-MS based competitive MS binding assay; assay type: cell-based
T6 sequence (P30531 whole entry): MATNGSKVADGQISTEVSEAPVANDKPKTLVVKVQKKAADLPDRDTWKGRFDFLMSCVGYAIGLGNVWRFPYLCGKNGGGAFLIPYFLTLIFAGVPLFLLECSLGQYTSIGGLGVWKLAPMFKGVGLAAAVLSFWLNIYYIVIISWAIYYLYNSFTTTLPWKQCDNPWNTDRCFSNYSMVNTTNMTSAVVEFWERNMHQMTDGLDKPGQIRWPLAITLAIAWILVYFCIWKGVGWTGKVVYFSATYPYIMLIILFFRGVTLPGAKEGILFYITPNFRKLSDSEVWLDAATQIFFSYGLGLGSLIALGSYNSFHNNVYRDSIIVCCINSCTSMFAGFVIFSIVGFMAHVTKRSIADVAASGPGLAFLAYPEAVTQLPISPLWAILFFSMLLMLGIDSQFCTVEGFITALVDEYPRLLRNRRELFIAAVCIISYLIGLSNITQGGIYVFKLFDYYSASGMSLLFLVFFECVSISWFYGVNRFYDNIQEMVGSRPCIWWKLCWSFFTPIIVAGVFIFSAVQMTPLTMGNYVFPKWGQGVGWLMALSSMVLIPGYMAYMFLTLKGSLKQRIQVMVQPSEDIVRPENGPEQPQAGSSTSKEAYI
Outline: (§2)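 Competitive MS Binding Assay using membrane preparations from HEK293 cells expressing the transporter. hGAT-1 membranes were prepared the same way as mGAT1 membranes. Affinity reported as pKi ± SEM from three independent experiments.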

[5] = molecular target: T4, Sodium- and chloride-dependent GABA transporter 1; experiment: Binding affinity to mouse GAT1 expressed in HEK293 cells using NO71156 as unlabelled marker by LC-ESI-MS-MS based competitive MS binding assay; assay type: cell-based; outline: as §2
[6] = molecular target: T7, GABA transporter 3 (Mus musculus) (UniProt P31649); experiment: Inhibition of mouse GAT3 expressed in HEK293 cells assessed as remaining [3H]GABA uptake at 100 uM by [3H]GABA uptake assay; assay type: cell-based; outline: as §1
T7 sequence (whole entry): T2 sequence (P31649 whole entry)

[7] = molecular target: T8, GABA transporter 4 (Mus musculus) (UniProt P31650); experiment: Inhibition of mouse GAT4 expressed in HEK293 cells assessed as remaining [3H]GABA uptake at 1 mM by [3H]GABA uptake assay; assay type: cell-based
T8 sequence (whole entry): T3 sequence (P31650 whole entry)
Outline: (§3)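 Radioactive [3H]GABA uptake run in HEK293 cells expressing mGAT1–4 with 1 mM test substance. Readout is % remaining uptake relative to an inhibitor-free control.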

[8] = molecular target: T7, GABA transporter 3 (Mus musculus); experiment: Inhibition of mouse GAT3 expressed in HEK293 cells assessed as remaining [3H]GABA uptake at 1 mM by [3H]GABA uptake assay; assay type: cell-based; outline: as §3
[9] = molecular target: Sodium- and chloride-dependent GABA transporter 1 (Mus musculus) (UniProt P31648); experiment: Inhibition of mouse GAT1 expressed in HEK293 cells assessed as remaining [3H]GABA uptake at 1 mM by [3H]GABA uptake assay; assay type: cell-based; outline: as §3
[10] = molecular target: T1, GABA transporter 2 (Mus musculus); experiment: Inhibition of mouse GAT2 expressed in HEK293 cells assessed as remaining [3H]GABA uptake at 1 mM by [3H]GABA uptake assay; assay type: cell-based; outline: as §3
[11] = molecular target: T8, GABA transporter 4 (Mus musculus); experiment: Inhibition of mouse GAT4 expressed in HEK293 cells assessed as remaining [3H]GABA uptake at 100 uM by [3H]GABA uptake assay; assay type: cell-based; outline: as §1
[12] = molecular target: T6, Sodium- and chloride-dependent GABA transporter 1; experiment: Inhibition of human GAT1 expressed in HEK293 cells by [3H]GABA uptake assay; assay type: cell-based

| SMILES | Activity [1] [%] | IC50 (GABA transporter 3) [µM] | IC50 (GABA transporter 4) [µM] | IC50 [3] [µM] | Ki [4] [µM] | Ki [5] [µM] | Activity [9] [%] | Activity [10] [%] | further results |
| --- | --- | --- | --- | --- | --- | --- | --- | --- | --- |
| COc1ccc(C(OCCN2CCC[C@@H]2[C@@H](O)C(=O)O)(c2ccc(OC)cc2)c2ccc(OC)cc2)cc1 (racemic) | 56 | 17 | 5.75 | – | – | – | – | – | Activity [2]: 68% |
| O=C(O)[C@H](O)[C@H]1CCCN1 (racemic) | – | 36.3 | 14.1 | 1000 | – | – | – | – | Selectivity ratio (Mus musculus): > 71; IC50 (GABA transporter 2): 170 µM |
| Cc1ccsc1C(=CCCN1CCC[C@@H]1[C@H](N)C(=O)O)c1sccc1C (racemic) | – | – | 100 | 100 | 19.1 | 37.2 | – | – | IC50 (GABA transporter 2): 100 µM; Activity [6]: 63% |
| O=C(O)C1([C@H]2CCCN2)CCC1 (racemic) | – | – | – | – | – | – | 92 | 91 | Activity [7]: 110%; Activity [8]: 73% |
| CCC(C(=O)O)[C@H]1CCCN1 (mixture of isomers) | – | – | – | – | – | – | 78 | 82 | Activity [7]: 95%; Activity [8]: 78% |
| N[C@H](C(=O)O)[C@H]1CCCN1CCC=C(c1ccccc1)c1ccccc1 (racemic) | 61 | – | – | 34.7 | – | – | – | – | Activity [11]: 83%; Activity [6]: 71% |
| O=C(O)C[C@H]1CCCN1 | – | 339 | 1120 | 240 | – | – | – | 81 | – |
| CC(C(=O)O)[C@H]1CCCN1 (mixture of isomers) | – | 309 | 339 | – | – | – | 83 | 59 | – |
| Cc1ccsc1C(=CCCN1CCC[C@@H]1[C@@H](O)C(=O)O)c1sccc1C (racemic) | 63 | – | – | 3.39 | 1.1 | 1.07 | – | – | Selectivity ratio (Mus musculus): > 29; Activity [11]: 74%; IC50 [12]: 4.17 µM; Activity [6]: 90% |
| O=C(O)[C@H](O)[C@H]1CCCN1CCC=C(c1ccccc1)c1ccccc1 (racemic) | 89 | – | – | 25.1 | 3.98 | 3.89 | – | – | Activity [11]: 59%; IC50 [12]: 13.8 µM; Activity [6]: 97% |
| N[C@@H](C(=O)O)[C@H]1CCCN1 (racemic) | – | 26.9 | 21.4 | 123 | – | – | – | – | IC50 (GABA transporter 2): 158 µM |
| O=C(O)[C@@H](O)[C@H]1CCCN1CCC=C(c1ccccc1)c1ccccc1 (racemic) | 60 | 100 | – | 2.29 | 0.214 | 0.145 | – | – | Activity [11]: 55%; IC50 [12]: 1.91 µM |
| CC(C)(C(=O)O)[C@H]1CCCN1 (racemic) | – | – | – | – | – | – | 83 | 108 | Activity [7]: 95%; Activity [8]: 93% |
| N[C@H](C(=O)O)[C@H]1CCCN1 (racemic) | – | – | 372 | – | – | – | 1 | 52 | Activity [8]: 59% |
| Cc1ccsc1C(=CCCN1CCC[C@@H](C(=O)O)C1)c1sccc1C [TIAGABINE] | – | – | – | – | – | 0.0372 | – | – | – |
| Cc1ccsc1C(=CCCN1CCC[C@@H]1[C@H](O)C(=O)O)c1sccc1C (racemic) | 58 | 42.7 | – | 2.14 | 0.0661 | 0.102 | – | – | Selectivity ratio (Mus musculus): > 47; Activity [11]: 59%; IC50 [12]: 0.724 µM |
| N[C@@H](C(=O)O)[C@H]1CCCN1CCC=C(c1ccccc1)c1ccccc1 (racemic) | 66 | 11.5 | 17.4 | 49 | – | – | – | – | – |
| O=C(O)C[C@@H]1CCCN1 | – | 141 | 309 | 407 | – | – | – | 77 | – |
| Cc1ccsc1C(=CCCN1CCC[C@@H]1[C@@H](N)C(=O)O)c1sccc1C (racemic) | – | 30.2 | 31.6 | 14.1 | 20.4 | 17.4 | – | – | IC50 (GABA transporter 2): 42.7 µM |
| O=C(O)[C@@H](O)[C@H]1CCCN1 (racemic) | – | 269 | – | – | – | – | 53 | 95 | Activity [7]: 61% |
